From article PMC3658176 (Cancer cell, 2013)
Where no end group is shown, it is not given here.

Tests used:
H2-K^b = target: T1, H2-K^b (Mus musculus, UniProt P01901); test: Cell-free competition MHC peptide binding assay, purified H2-K^b
T1 sequence (P01901 22-369): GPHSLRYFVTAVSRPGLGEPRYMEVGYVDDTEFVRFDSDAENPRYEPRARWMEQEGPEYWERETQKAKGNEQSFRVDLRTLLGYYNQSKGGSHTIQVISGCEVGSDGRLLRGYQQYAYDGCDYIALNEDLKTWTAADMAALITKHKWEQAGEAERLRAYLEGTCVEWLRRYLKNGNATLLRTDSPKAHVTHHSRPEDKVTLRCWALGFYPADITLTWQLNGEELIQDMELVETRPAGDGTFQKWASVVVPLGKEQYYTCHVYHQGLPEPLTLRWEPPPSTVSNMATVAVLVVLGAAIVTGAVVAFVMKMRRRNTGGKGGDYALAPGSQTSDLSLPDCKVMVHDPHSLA
T1 sequence (P01887 21-119 partner): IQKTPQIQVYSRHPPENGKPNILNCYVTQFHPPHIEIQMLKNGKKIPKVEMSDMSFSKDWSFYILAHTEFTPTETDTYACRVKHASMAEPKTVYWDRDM

H2-D^b = target: T2, H2-D^b (Mus musculus, UniProt P01899); test: Cell-free competition MHC peptide binding assay, purified H2-D^b
T2 sequence (P01899 25-362): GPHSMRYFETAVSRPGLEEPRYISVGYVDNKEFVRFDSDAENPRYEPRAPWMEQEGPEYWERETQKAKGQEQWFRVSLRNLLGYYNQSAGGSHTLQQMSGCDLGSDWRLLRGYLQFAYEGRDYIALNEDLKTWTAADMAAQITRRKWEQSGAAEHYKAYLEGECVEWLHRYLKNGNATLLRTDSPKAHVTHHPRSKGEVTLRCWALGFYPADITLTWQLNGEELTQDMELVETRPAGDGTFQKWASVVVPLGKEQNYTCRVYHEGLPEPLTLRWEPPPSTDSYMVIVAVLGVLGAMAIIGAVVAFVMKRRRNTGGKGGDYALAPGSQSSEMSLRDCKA
T2 sequence (P01887 21-119 partner): T1 sequence (P01887 21-119 partner)

HLA-A*0201 = HLA-A*0201 (Homo sapiens, UniProt P04439, D140Y/D185E/D98H/E176V/E277Q/G131W/G231S/I119V/I121R/I166T/I218V/L300P/L318F/N151K/N90K/P208A/P217A/Q86G/Q94H/R138H/R169H/T345S); test: Cell-free competition MHC peptide binding assay, purified HLA-A*0201
Outline: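 Purified MHC class I molecule incubated with a labelled probe peptide and graded concentrations of unlabelled test peptide. IC50 taken as the inhibitor peptide concentration that displaces half of the probe. Labelled probe concentration was below MHC concentration. Under these conditions, and where IC50 ≥ MHC concentration, IC50 approximates KD.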

IC50 (H2-D^b)	Molecule	IC50 (H2-K^b)	further results
–	CC[C@H](C)[C@H](NC(=O)[C@@H](NC(=O)[C@@H](N)CO)[C@@H](C)CC)C(=O)N[C@@H](CC(N)=O)C(=O)N[C@@H](Cc1ccccc1)C(=O)N[C@@H](CCC(=O)O)C(=O)N[C@@H](CCCCN)C(=O)N[C@@H](CC(C)C)C(=O)O [OVA257–264]	0.9 nM	–
454 nM	EGPRNQDWL [EGP]	–	–
–	FMDGTMSQV [Tyr369–377]	–	IC50 (HLA-A*0201): 4.2 nM
186 nM	KVPRNQDWL [hgp100_25–33]	–	–
–	SIYRYYGL [SIY]	1.1 nM	–

Molecule	IC50 (H2-D^b)	IC50 (H2-K^b)	further results
EGSRNQDWL [mgp100_25–33]	23000 nM	–	–
